Reference: ChEMBL document CHEMBL5661972, “In vitro biological activity of a novel small-molecule inhibitor of polo-like kinase 1” (Mol Cancer Ther, 2007)
Activity calls are given as the source filed them. No cut-off for these calls is given here.

Tests used:
[1] = target: Serine/threonine-protein kinase PLK1 (Homo sapiens, UniProt P53350); assay: Inhibition of human PLK1 expressed in baculovirus infected in Trichoplusia ni cells using Biotin-Ahx-SFNDTLDFD as substrate in presence of ATP by TopCount scintillation proximity assay; parameters: species or system Trichoplusia ni cell
Serine/threonine-protein kinase PLK1, sequence (P53350 whole entry, the tested form may be a part): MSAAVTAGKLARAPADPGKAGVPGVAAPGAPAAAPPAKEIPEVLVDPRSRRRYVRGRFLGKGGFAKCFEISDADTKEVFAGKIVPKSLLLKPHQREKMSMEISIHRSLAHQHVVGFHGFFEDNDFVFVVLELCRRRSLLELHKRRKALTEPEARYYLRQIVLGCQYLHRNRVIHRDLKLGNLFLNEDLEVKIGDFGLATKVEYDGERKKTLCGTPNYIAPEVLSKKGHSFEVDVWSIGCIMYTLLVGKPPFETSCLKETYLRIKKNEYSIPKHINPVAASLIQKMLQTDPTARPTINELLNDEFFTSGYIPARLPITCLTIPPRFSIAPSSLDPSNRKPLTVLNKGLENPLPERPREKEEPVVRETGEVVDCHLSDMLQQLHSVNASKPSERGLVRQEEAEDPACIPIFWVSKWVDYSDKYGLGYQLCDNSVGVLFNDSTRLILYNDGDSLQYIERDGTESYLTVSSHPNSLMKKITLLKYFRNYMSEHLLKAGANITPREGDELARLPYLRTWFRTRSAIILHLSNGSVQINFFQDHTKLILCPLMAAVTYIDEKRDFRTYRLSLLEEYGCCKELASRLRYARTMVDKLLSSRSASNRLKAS
Summary of the method: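 Baculovirus-expressed PLK1 kinase domain (2 nmol/L) in 25 mmol/L HEPES pH 7.2, 15 mmol/L MgCl2, 1 μmol/L ATP plus [γ-33P]ATP, 1 μmol/L biotinylated peptide substrate, BSA and DTT; 1–1.5 h at 22°C. Stopped with EDTA/streptavidin SPA beads. Signal above EDTA background converted to percent inhibition versus DMSO-only wells.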

Aurora kinase A = target: T1, Aurora kinase A (Homo sapiens, UniProt O14965); assay: Inhibition of Aurora A (unknown origin)
T1 sequence (O14965 whole entry): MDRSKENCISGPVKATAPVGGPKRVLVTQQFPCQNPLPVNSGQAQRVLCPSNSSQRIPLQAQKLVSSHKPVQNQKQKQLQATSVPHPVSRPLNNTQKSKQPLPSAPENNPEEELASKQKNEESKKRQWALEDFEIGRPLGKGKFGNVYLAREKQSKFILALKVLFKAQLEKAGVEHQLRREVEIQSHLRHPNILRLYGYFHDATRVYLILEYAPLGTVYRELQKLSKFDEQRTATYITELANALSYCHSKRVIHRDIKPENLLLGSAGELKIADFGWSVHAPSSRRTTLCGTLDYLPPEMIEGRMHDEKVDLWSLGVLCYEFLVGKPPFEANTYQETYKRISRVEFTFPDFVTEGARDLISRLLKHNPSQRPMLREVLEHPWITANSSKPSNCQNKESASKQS

CDK1/Cyclin A = CDK1/Cyclin A (Homo sapiens, UniProt P06493); assay: Inhibition of CDK1/cyclin A (unknown origin); type: protein-complex assay
CDK1/Cyclin A, sequence (P06493 whole entry): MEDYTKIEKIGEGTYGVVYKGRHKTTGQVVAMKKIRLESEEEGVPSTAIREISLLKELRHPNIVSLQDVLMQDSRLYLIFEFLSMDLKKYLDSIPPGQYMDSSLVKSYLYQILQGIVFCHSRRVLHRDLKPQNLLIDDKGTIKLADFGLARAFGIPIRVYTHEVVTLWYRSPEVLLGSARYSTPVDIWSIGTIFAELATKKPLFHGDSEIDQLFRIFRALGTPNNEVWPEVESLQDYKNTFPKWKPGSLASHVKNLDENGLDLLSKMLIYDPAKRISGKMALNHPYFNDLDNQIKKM
CDK1/Cyclin A, sequence (P20248 whole entry, further chain): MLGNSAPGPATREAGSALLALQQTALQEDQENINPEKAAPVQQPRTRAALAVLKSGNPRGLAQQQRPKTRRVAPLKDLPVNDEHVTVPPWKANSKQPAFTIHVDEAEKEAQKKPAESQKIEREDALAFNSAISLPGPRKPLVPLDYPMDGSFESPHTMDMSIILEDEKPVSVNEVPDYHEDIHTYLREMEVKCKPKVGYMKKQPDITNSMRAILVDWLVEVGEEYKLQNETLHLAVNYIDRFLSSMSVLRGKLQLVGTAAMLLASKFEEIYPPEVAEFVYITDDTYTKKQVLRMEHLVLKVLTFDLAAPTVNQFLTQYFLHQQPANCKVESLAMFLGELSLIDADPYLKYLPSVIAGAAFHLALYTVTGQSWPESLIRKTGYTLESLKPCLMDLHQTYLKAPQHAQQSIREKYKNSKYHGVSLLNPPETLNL

BT-474 = assay: Antiproliferative activity against human BT-474 cells assessed as inhibition of cell growth; type: functional, cell-based
MES-SA = assay: Antiproliferative activity against human MES-SA cells assessed as inhibition of cell growth; type: functional, cell-based
Summary of the method: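 Cells grown 3 days in 96-well plates, seeded so vehicle controls stay in log growth (MES-SA/DX5 7,000, MES-SA 6,000, HDF 5,000 per well). Exposed to 3-fold dilutions, 30–0.00152 μmol/L, in medium with 5% FBS, 50 μg/mL gentamicin and 0.3% (v/v) DMSO. HDF medium was low-glucose DMEM; MES-SA lines used McCoy's 5A.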

[2] = Selectivity ratio of IC50 for cytotoxicity against human HDF cells to IC50 for antiproliferative activity against human A549 cells; type: toxicity, cell-based; conditions: HDF cells versus A549 cells, read-out: Ratio IC50
[3] = Selectivity ratio of IC50 for cytotoxicity against human HDF cells to IC50 for antiproliferative activity against human BT-474 cells; type: toxicity, cell-based; conditions: HDF cells versus BT-474 cells, read-out: Ratio IC50
NHDF [4] = assay: Cytotoxicity against human HDF cells assessed as outgrowth of cells at 0.37 to 3.3 micromol/L incubated for 72 hrs by methylene blue staining based analysis; type: toxicity, cell-based; conditions: dose 0.37-3.3 µmol/L
Summary of the method: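 HDF seeded at 1,300 and H460 at 600 per well in 96-well plates. After 24 h, exposed to vehicle (0.3% DMSO) or compound at 0.37–30 μmol/L for 72 h. Wells were then washed with PBS and refed with drug-free medium containing gentamicin. Regrowth was followed by methylene blue staining at set time points over 13 days in total.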

NHDF [5] = assay: Induction of cell cycle arrest in human HDF cells assessed as accumulation of cells at >4N phase at 1 micromol/L incubated for 24 hrs by propidium iodide staining based flow cytometry analysis (reference value: 2.4 %); type: toxicity; conditions: 1 µM, dose 1 µmol/L
Summary of the method: (§1)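 Cells seeded in six-well plates at densities that keep them in log growth (HDF 120,000, 60,000 or 30,000; H460 100,000, 50,000 or 25,000 per well for 24, 48 or 72 h). Treated with 1 or 3 μmol/L. Floating and adherent cells collected, ethanol-fixed, permeabilized with Triton X-100 and stained with propidium iodide. DNA content read by flow cytometry as % singlet cells.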

NHDF [6] = assay: Induction of cell cycle arrest in human HDF cells assessed as accumulation of cells at G2-M phase at 1 micromol/L incubated for 48 hrs by propidium iodide staining based flow cytometry analysis (reference value: 14.3 %); type: toxicity; conditions: 1 µM, dose 1 µmol/L; summary of the method: as §1
NHDF [7] = assay: Induction of cell cycle arrest in human HDF cells assessed as accumulation of cells at G2-M phase at 3 micromol/L incubated for 48 hrs by propidium iodide staining based flow cytometry analysis (reference value: 14.3 %); type: toxicity; conditions: 3 µM, dose 3 µmol/L; summary of the method: as §1
NHDF [8] = assay: Induction of cell cycle arrest in human HDF cells assessed as accumulation of cells at >4N phase at 3 micromol/L incubated for 48 hrs by propidium iodide staining based flow cytometry analysis (reference value: 3.0 %); type: toxicity; conditions: 3 µM, dose 3 µmol/L; summary of the method: as §1
NHDF [9] = assay: Induction of cell cycle arrest in human HDF cells assessed as accumulation of cells at G2-M phase at 1 micromol/L incubated for 72 hrs by propidium iodide staining based flow cytometry analysis (reference value: 8.2 %); type: toxicity; conditions: 1 µM, dose 1 µmol/L; summary of the method: as §1
NHDF [10] = assay: Induction of cell cycle arrest in human HDF cells assessed as accumulation of cells at >4N phase at 1 micromol/L incubated for 72 hrs by propidium iodide staining based flow cytometry analysis (reference value: 1.4 %); type: toxicity; conditions: 1 µM, dose 1 µmol/L; summary of the method: as §1
NCI-H460 [11] = assay: Induction of cell cycle arrest in human NCI-H460 cells assessed as accumulation of cells at G2-M phase at 1 micromol/L incubated for 24 hrs by propidium iodide staining based flow cytometry analysis (reference value: 19.8 %); type: functional; conditions: dose 1 µmol/L, at 1 µM
NCI-H460 [12] = assay: Induction of cell cycle arrest in human NCI-H460 cells assessed as accumulation of cells at >4N phase at 3 micromol/L incubated for 48 hrs by propidium iodide staining based flow cytometry analysis (reference value: 0.9 %); type: functional; conditions: dose 3 µmol/L, at 3 µM; summary of the method: as §1
NCI-H460 [13] = assay: Induction of cell cycle arrest in human NCI-H460 cells assessed as accumulation of cells at G1 phase at 3 micromol/L incubated for 72 hrs by propidium iodide staining based flow cytometry analysis (reference value: 58.2 %); type: functional; conditions: dose 3 µmol/L, at 3 µM
NCI-H460 [14] = assay: Induction of cell cycle arrest in human NCI-H460 cells assessed as accumulation of cells at S phase at 3 micromol/L incubated for 72 hrs by propidium iodide staining based flow cytometry analysis (reference value: 17.8 %); type: functional; conditions: dose 3 µmol/L, at 3 µM
NCI-H460 [15] = assay: Induction of cell cycle arrest in human NCI-H460 cells assessed as accumulation of cells at >4N phase at 1 micromol/L incubated for 72 hrs by propidium iodide staining based flow cytometry analysis (reference value: 0.9 %); type: functional; conditions: dose 1 µmol/L, at 1 µM; summary of the method: as §1
NCI-H460 [16] = assay: Induction of apoptosis in human NCI-H460 cells assessed as increase in caspase-3 activity at 5 micromol/L measured after 46 hrs using AcDEVD-[…] fluorogenic peptide as substrate by plate reader analysis; type: functional, cell-based; conditions: dose 5.0 µmol/L
Summary of the method: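 H460 cells seeded at 320,000 per well in six-well plates and given 5 μmol/L for 7 to 72 h. Lysates made in Tris/phosphate buffer, pH 7.5, with Triton X-100. Cleavage of Ac-DEVD-[…] measured by fluorescence, excitation 380 nm, emission 420–460 nm.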

IC50 [1]: 2.2 nM | IC50 (Aurora kinase A): 4800 nM | IC50 (CDK1/Cyclin A): > 10000 nM | IC50 (BT-474): 570 nM
SMILES: COc1cc2ncn(-c3cc(OCc4ccccc4C(F)(F)F)c(C(N)=O)s3)c2cc1OC [GW843682X]
IC50 (MES-SA): 210 nM | selectivity ratio [2]: > 10 | selectivity ratio [3]: > 10 | Activity (NHDF [4]): Toxic | Activity (NHDF [5]): 3.5% | Activity (NHDF [6]): 27% | Activity (NHDF [7]): 61.2% | Activity (NHDF [8]): 11.2% | Activity (NHDF [9]): 21.6% | Activity (NHDF [10]): 3.5% | Activity (NCI-H460 [11]): 33% | Activity (NCI-H460 [12]): 35.9% | Activity (NCI-H460 [13]): 3.7% | Activity (NCI-H460 [14]): 3.6% | Activity (NCI-H460 [15]): 58.6% | Activity (NCI-H460 [16]): Active
